From ChEMBL document CHEMBL1135732, “Synthesis and antitumor activity of several new analogues of penclomedine and its metabolites” (2002) come the findings set out here.

Test [1] has as its system Mus musculus. The test is described as follows: In vivo optimal (ip) dosage (<LD10) against subcutaneously implanted human mammary tumor xenograft MX-1 on a five-successive day schedule in Athymic NCr-nu/nu mice; Toxic. Type of test: functional, organism-based. The method, boiled down:
(§1)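 MX-1 human breast tumor (NCI repository), fragments of 30–40 mg from in vivo passage implanted subcutaneously in the axillary region. Groups of five mice dosed ip for 5 days once tumors reached about 300 mg, with compound as a suspension in aqueous hydroxypropyl cellulose. Tumors were caliper-measured in two dimensions twice weekly and converted to mass. Growth delay T−C was the difference in median time to two doublings versus vehicle controls. Regressions and tumor-free survivors were also recorded. The study ended when controls reached 1 g.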

The subject of test [2] is Mus musculus. The test is described as follows: In vivo optimal (ip) dosage (<LD10) against subcutaneously implanted human mammary tumor xenograft MX-1 on a five-successive day schedule in Athymic NCr-nu/nu mice. Format: functional. The method, boiled down: (§2)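 Human MX-1 breast tumor fragments (30–40 mg) from in vivo passage implanted subcutaneously in the axillary region. Dosing ip as a suspension in aqueous hydroxypropyl cellulose, once daily for 5 days, beginning when tumors reached about 300 mg. Groups of five mice. Tumors caliper-measured in two dimensions twice weekly and converted to mass. Study ended when control tumors reached 1 g.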

The species entered for test [3] is Mus musculus. The test is described as follows: Tumor growth delay in comparison vehicle-treated control, difference in the median time poststaging for tumors of the treated (T) group to double twice in mass compared to the median of the control (C) group ce. Type of test: functional. Summed up:
as §1

For test [4], the species on record is Mus musculus. The test is described as follows: Number of tumor-free survivors in a group of five mice. Type of test: functional. The method, boiled down: as §2

With `CC(=O)Oc1c(Cl)c(Cl)nc(C(Cl)(Cl)Cl)c1Cl`, in the test on Mus musculus [1], the Optimal dosage entry was “Toxic”.
In turn, `FC(F)(F)COc1nc(C(Cl)(Cl)Cl)c(Cl)c(OCC(F)(F)F)c1Cl` gave an Optimal dosage with Mus musculus [2] of 135 mg kg-1 dose-1 day-1. This compound also registered a T-C in the test listed under Mus musculus [3] of 0.4 days. The Tumor-free in the test filed under Mus musculus [4] worked out at 0 survivors/total.
In the test with Mus musculus [2], `CCOc1c(Cl)c(OC)nc(C(Cl)(Cl)Cl)c1Cl` showed an Optimal dosage of 90 mg kg-1 dose-1 day-1. Further, the T-C in the test listed under Mus musculus [3] is more than 42.7 days. Moreover, the Tumor-free in the test listed under Mus musculus [4] turned out to be 5 survivors/total.
On the same counts, the results for `COc1c(Cl)c(OCC(F)(F)F)nc(C(Cl)(Cl)Cl)c1Cl` are 90 mg kg-1 dose-1 day-1, 1.2 days and 0 survivors/total.
In the test on Mus musculus [2], `CC(=O)Oc1nc(C(Cl)(Cl)Cl)c(Cl)c(OC(C)=O)c1Cl` came in with an Optimal dosage of 40 mg kg-1 dose-1 day-1. In the test listed under Mus musculus [3], this compound gave a T-C of -0.5 days. Further, the Tumor-free in the test filed under Mus musculus [4] came out at 0 survivors/total.
In turn, `COc1nc(C(Cl)(Cl)Cl)c(Cl)c(OC(C)C)c1Cl` registered an Optimal dosage in the test on Mus musculus [2] of 60 mg kg-1 dose-1 day-1. The same compound gave a T-C in the test filed under Mus musculus [3] of more than 35.2 days. In the test listed under Mus musculus [4], this compound returned a Tumor-free of 2 survivors/total.
For `CCCCOc1nc(C(Cl)(Cl)Cl)c(Cl)c(O)c1Cl`, the Optimal dosage in the test on Mus musculus [2] worked out at 135 mg kg-1 dose-1 day-1. This compound registered a T-C in the test filed under Mus musculus [3] of -0.9 days. Further, the Tumor-free in the test filed under Mus musculus [4] was determined as 0 survivors/total.
In turn, `COc1c(Cl)c(Cl)nc(C(Cl)(Cl)Cl)c1Cl` returned an Optimal dosage in the test on Mus musculus [2] of 50 mg kg-1 dose-1 day-1. The compound also showed a T-C in the test filed under Mus musculus [3] of 4.3 days. Also, the Tumor-free in the test listed under Mus musculus [4] was 0 survivors/total.
On to `Clc1c(Oc2ccccc2)nc(C(Cl)(Cl)Cl)c(Cl)c1Oc1ccccc1`, for which the Optimal dosage in the test on Mus musculus [2] stood at 135 mg kg-1 dose-1 day-1. In the test filed under Mus musculus [3], this compound gave a T-C of 0.2 days. The Tumor-free in the test listed under Mus musculus [4] stood at 0 survivors/total.
The compound `COc1nc(C(Cl)(Cl)Cl)c(Cl)c(OC(C)=O)c1Cl` displayed an Optimal dosage with Mus musculus [2] of 90 mg kg-1 dose-1 day-1. In the test filed under Mus musculus [3], this compound had a T-C of more than 41 days. Besides, the Tumor-free in the test listed under Mus musculus [4] is reported as 5 survivors/total.
In turn, `Oc1c(Cl)c(OCC(F)(F)F)nc(C(Cl)(Cl)Cl)c1Cl` gave an Optimal dosage with Mus musculus [2] of 90 mg kg-1 dose-1 day-1. In addition, the T-C in the test filed under Mus musculus [3] is -0.2 days. The compound also had a Tumor-free in the test listed under Mus musculus [4] of 0 survivors/total.
Taken in the same sequence, the figures for `CCOc1nc(C(Cl)(Cl)Cl)c(Cl)c(O)c1Cl` were 60 mg kg-1 dose-1 day-1, 5.2 days and 0 survivors/total.
In the test with Mus musculus [2], `CCOc1nc(C(Cl)(Cl)Cl)c(Cl)c(OC)c1Cl` showed an Optimal dosage of 200 mg kg-1 dose-1 day-1. In the test filed under Mus musculus [3], this compound returned a T-C of more than 38.6 days. Also, the Tumor-free in the test listed under Mus musculus [4] stood at 2 survivors/total.
Taken in the same sequence, the figures for `CCOc1nc(C(Cl)(Cl)Cl)c(Cl)c(OCC)c1Cl` were 135 mg kg-1 dose-1 day-1, more than 41 days and 4 survivors/total.
`CCOc1nc(C(Cl)(Cl)Cl)c(Cl)c(OC(=O)COC)c1Cl`: the Optimal dosage in the test with Mus musculus [2] is reported as 135 mg kg-1 dose-1 day-1. The same compound had a T-C in the test filed under Mus musculus [3] of 17.8 days. In the test filed under Mus musculus [4], this compound had a Tumor-free of 0 survivors/total.
`CCCCOc1c(Cl)c(OC)nc(C(Cl)(Cl)Cl)c1Cl`: the Optimal dosage in the test on Mus musculus [2] amounted to 90 mg kg-1 dose-1 day-1. Besides, the T-C in the test filed under Mus musculus [3] is 20.5 days. In addition, the Tumor-free in the test filed under Mus musculus [4] came out at 1 survivors/total.
Consider `COc1c(Cl)c(C(Cl)(Cl)Cl)nc(C(Cl)(Cl)Cl)c1Cl`, for which the Optimal dosage in the test on Mus musculus [2] turned out to be 135 mg kg-1 dose-1 day-1. For the same compound, in the test listed under Mus musculus [3], the T-C is -0.8 days. Besides, the Tumor-free in the test filed under Mus musculus [4] came out at 0 survivors/total.
With `CCCCOc1nc(C(Cl)(Cl)Cl)c(Cl)c(OCCCC)c1Cl`, in the test on Mus musculus [2], the Optimal dosage was 135 mg kg-1 dose-1 day-1. For the same compound, the T-C in the test filed under Mus musculus [3] is -0.6 days. The compound further came in with a Tumor-free in the test filed under Mus musculus [4] of 0 survivors/total.
`COc1nc(C(Cl)(Cl)Cl)c(Cl)c(Cl)c1Cl` had an Optimal dosage in the test with Mus musculus [2] of 135 mg kg-1 dose-1 day-1. In the test filed under Mus musculus [3], this compound gave a T-C of -1.4 days. The compound also gave a Tumor-free in the test filed under Mus musculus [4] of 0 survivors/total.
Consider `COc1nc(C(Cl)(Cl)Cl)c(Cl)c(OC)c1Cl` [PENCLOMEDINE], for which the Optimal dosage in the test with Mus musculus [2] is given as 90 mg kg-1 dose-1 day-1. Further, in the test listed under Mus musculus [3], the T-C was more than 49 days. Moreover, the Tumor-free in the test filed under Mus musculus [4] is on record as 5 survivors/total.
For `COc1nc(C(Cl)(Cl)Cl)c(Cl)c(O)c1Cl`, the Optimal dosage in the test with Mus musculus [2] is 90 mg kg-1 dose-1 day-1. Further, the T-C in the test listed under Mus musculus [3] was more than 37.2 days. For the same compound, the Tumor-free in the test listed under Mus musculus [4] amounted to 3 survivors/total.
Taken in the same sequence, the figures for `CCOc1nc(C(Cl)(Cl)Cl)c(Cl)c(OC(C)=O)c1Cl` were 90 mg kg-1 dose-1 day-1, 1.4 days and 0 survivors/total.
In turn, `CCCOc1c(Cl)c(OC)nc(C(Cl)(Cl)Cl)c1Cl` yielded an Optimal dosage in the test with Mus musculus [2] of 60 mg kg-1 dose-1 day-1. For the same compound, the T-C in the test listed under Mus musculus [3] came to 5.4 days. The Tumor-free in the test listed under Mus musculus [4] is reported as 0 survivors/total.
On to `Oc1c(Cl)c(Cl)nc(C(Cl)(Cl)Cl)c1Cl`, for which the Optimal dosage with Mus musculus [2] is reported as 50 mg kg-1 dose-1 day-1. This compound also displayed a T-C in the test filed under Mus musculus [3] of 2 days. The Tumor-free in the test filed under Mus musculus [4] is 0 survivors/total.
In the test with Mus musculus [2], `Oc1nc(C(Cl)(Cl)Cl)c(Cl)c(O)c1Cl` yielded an Optimal dosage of 40 mg kg-1 dose-1 day-1. Besides, the T-C in the test filed under Mus musculus [3] was -0.5 days. The Tumor-free in the test listed under Mus musculus [4] amounted to 0 survivors/total.
The compound `CC(C)Oc1nc(C(Cl)(Cl)Cl)c(Cl)c(OC(C)C)c1Cl` showed an Optimal dosage in the test on Mus musculus [2] of 135 mg kg-1 dose-1 day-1. The T-C in the test listed under Mus musculus [3] is -0.7 days. For the same compound, the Tumor-free in the test listed under Mus musculus [4] is 0 survivors/total.
Compound `CCCCOc1nc(C(Cl)(Cl)Cl)c(Cl)c(OC)c1Cl` displayed an Optimal dosage in the test on Mus musculus [2] of 135 mg kg-1 dose-1 day-1. The compound also displayed a T-C in the test listed under Mus musculus [3] of -0.8 days. This compound yielded a Tumor-free in the test listed under Mus musculus [4] of 0 survivors/total.
`COc1c(Cl)c(Oc2ccccc2)nc(C(Cl)(Cl)Cl)c1Cl` registered an Optimal dosage in the test with Mus musculus [2] of 135 mg kg-1 dose-1 day-1. Also, the T-C in the test filed under Mus musculus [3] was 2.3 days. The compound also displayed a Tumor-free in the test filed under Mus musculus [4] of 0 survivors/total.
In the test with Mus musculus [2], `COc1c(Cl)c(O)nc(C(Cl)(Cl)Cl)c1Cl` registered an Optimal dosage of 135 mg kg-1 dose-1 day-1. The same compound registered a T-C in the test listed under Mus musculus [3] of 0.8 days. In the test listed under Mus musculus [4], this compound displayed a Tumor-free of 0 survivors/total.
